# High-throughput results deposited in PubChem by Broad Institute.
# FN deposit inh: fibronectin deposition inhibition | AID 743247 | inhibition, % at 12.6 µM | AH1F fibroblasts, Alexa488-fibronectin deposition fluorescence, overnight | 350,000 tested, 0.086% active;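 active means mean inhibition across replicates of 30% or more, regardless of how many single replicates reach that level; inconclusive means mean under 30% yet at least half of replicates reach 30%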
#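 Material – AH1F fibroblast monolayer, labelled fibronectin deposition · Reagent – labelled fibronectin 24 nM · Timing – 1 h adhesion, overnight exposure · Measured by – fluorescence at 485 nm excitation, 525 nm emission · Read-out – inhibition of fibronectin deposition signal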
# Glyco luc inh: N-linked glycosylation inhibition | D54 ERlucT glycosylation luciferase reporter, 24 h; percent of 100 nM tunicamycin response | reporter increase, % at 12.5 µM | 360,000 tested, 0.23% active | AID 588692;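 active means mean luciferase reporter signal, scaled so untreated is 0 and the glycosylation-blocking control 100, at or above a set limit in every replicate; inconclusive means mean reaches the limit but not every replicate does; inactive means mean below the limit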;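 further: luciferase carries N-glycosylation sites so blocking glycosylation raises the light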
# PAX8 inh HTS: lowers PAX8-driven luciferase in RMG-I cells; RMG-I TPO-luciferase reporter, SteadyGlo, 24 h; inhibition, % at 12.6 µM; 360,000 tested, 1.2% active;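 active means mean replicate inhibition at least 60% with every replicate also reaching 60%; inconclusive means only one of the two criteria is met; inactive means mean below 60% and not all replicates reaching 60%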;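 further: luciferase light reporting Pax8 driven TPO promoter activity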
# HIV Env fusion: HIV envelope-mediated fusion inhibition | HeLa-JRFL Env/CEM21 cell fusion, luciferase | inhibition, % at 12.3 µM | 360,000 tested, 1.1% active | AID 651610;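 active means mean replicate inhibition score of at least 50 and every replicate individually at or above 50; inconclusive means only one of the two criteria met; inactive means mean below 50 and not all replicates reaching 50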
# AF4-AF9 inh: MLL-AF4/AF9 protein interaction inhibition; AID 651704; inhibition, % at 10 µM; AlphaScreen, biotin-AF4 peptide binding to FLAG-AF9; P42568; 350,000 tested, 0.47% active;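 active means every replicate reaching a set inhibition limit, whatever the replicate mean, cut at about 25% in these data; inconclusive means mean inhibition reaches that limit but some replicates miss it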
# Target sequence (P42568 whole entry, looked up): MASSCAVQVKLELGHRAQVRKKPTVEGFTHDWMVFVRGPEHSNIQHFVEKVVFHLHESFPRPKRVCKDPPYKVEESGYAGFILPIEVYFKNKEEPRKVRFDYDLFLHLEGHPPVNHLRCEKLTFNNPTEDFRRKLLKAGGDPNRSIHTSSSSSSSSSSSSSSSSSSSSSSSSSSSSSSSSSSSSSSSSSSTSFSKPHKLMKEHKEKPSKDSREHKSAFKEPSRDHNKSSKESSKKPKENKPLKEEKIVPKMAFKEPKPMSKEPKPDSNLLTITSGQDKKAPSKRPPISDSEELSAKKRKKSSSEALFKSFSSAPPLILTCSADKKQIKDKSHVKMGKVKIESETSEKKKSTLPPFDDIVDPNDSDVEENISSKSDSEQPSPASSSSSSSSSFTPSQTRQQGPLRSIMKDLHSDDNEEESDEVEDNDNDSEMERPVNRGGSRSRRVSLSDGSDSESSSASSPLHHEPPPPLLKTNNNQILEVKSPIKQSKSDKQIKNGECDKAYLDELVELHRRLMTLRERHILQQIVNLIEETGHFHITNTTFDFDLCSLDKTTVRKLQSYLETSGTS
# EWS-Fli inh: inhibitors of EWS/Fli oncoprotein transcriptional activity; inhibition, % at 12.6 µM; A673 NR0B1-luciferase reporter, viability-normalised; 350,000 tested, 0.67% active;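 active means mean inhibition of at least 50% after viability correction, with every replicate also passing that limit; inconclusive means mean reaches 50% but only one of two replicates passes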;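 further: firefly luciferase signal divided by Alamar Blue viability fluorescence both relative to DMSO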
# Hits are given with their value; - = inactive; ? = inconclusive; . = no result shown; ! = a repeat was not active. Compounds with a hit are over-represented: about 2.5% of the library has one in this group of screens.
SMILES,FN deposit inh,Glyco luc inh,PAX8 inh HTS,HIV Env fusion,AF4-AF9 inh,EWS-Fli inh
CC(O)[C@H]1CN=C(N)N1CCc1cc(C(F)(F)F)cc(C(F)(F)F)c1 (stereo not given in full),-,-,-,-,-,-
CO[C@@H]1CN(C)C(=O)c2cc(NC(=O)Nc3cc(Cl)cc(Cl)c3)ccc2OC[C@H](C)NC[C@@H]1C,-,.,.,.,.,-
N#Cc1ccc(NC(=O)COC(=O)C2CCC2)cc1,-,-,112.9,?,-,-
c1ccc(COc2cccc(-c3cc4nc(NCCOc5ccccc5)ccn4n3)c2)cc1,-,-,-,-,-,-
CO[C@H]1CN(C)C(=O)c2cc(NC(=O)c3ccccc3)ccc2OC[C@@H](C)N(C(C)=O)C[C@H]1C,-,.,.,.,-,-
COc1cc(NCCCCCCCN)c2ncccc2c1,.,-,.,.,.,.
O=C1[C@H](Cc2ccccc2)NCCCC[C@@H](c2ccco2)N1Cc1ccccc1,-,-,-,58,-,-
COc1ccc(C(C(=O)NC2CCCC2)N(CC2CCCO2)C(=O)Cn2nnc(-c3ccc(C)o3)n2)cc1 (stereo not given),-,-,-,-,-,-
O=C(c1cccc(F)c1)N1CC(=O)N2[C@H](C1)[C@H](c1ccc(/C=C/c3ccccc3)cc1)[C@@H]2CO,-,.,63,.,-,-
CC1=C(C(=O)N2CCC=CC2=O)Cc2ccccc21,.,.,95,-,-,-
C[C@H]1CN([C@@H](C)CO)C(=O)Cc2cc(NS(=O)(=O)c3ccccc3)ccc2O[C@@H]1CN(C)C(=O)Nc1ccc2c(c1)OCO2,.,.,-,-,.,-
CNC[C@H]1Oc2ccc(NC(=O)NC(C)C)cc2CC(=O)N([C@@H](C)CO)C[C@@H]1C,.,.,91.1,.,-,-
CC1=CC2C(C(O)CC3(C)C2CC(C)C32OCOC23COCO3)C2(C)C/C(=C\O)C(=O)C=C12 (stereo not given),-,-,.,113.1,-,-
Cn1nc(C(C)(C)C)cc1C(=O)NNC(=O)c1cccc(Cl)c1,-,-,-,-,40,-
COc1ccc2c3c(n(C)c2c1)[C@@H](CO)N(C(=O)C1CCOCC1)CC31CCN(C(=O)C2CCOCC2)CC1,-,.,-,.,-,-
O=C(c1cccnc1)N1CC(=O)N2[C@H](C1)[C@H](c1ccc(/C=C/c3ccccc3)cc1)[C@@H]2CO,.,.,-,.,37,-
CO[C@H]1CN(C)C(=O)c2cc(NC(C)=O)ccc2OC[C@@H](C)N(C(=O)Cc2ccccn2)C[C@@H]1C,-,.,-,.,29,-
Cc1noc(C)c1S(=O)(=O)Nc1ccc2c(c1)CC(=O)N([C@@H](C)CO)C[C@H](C)[C@@H](CN(C)S(=O)(=O)c1cccs1)O2,-,.,.,-,-,-
CO[C@H]1CN(C)C(=O)c2ccc(NC(=O)C3CC3)cc2OC[C@H](C)N(Cc2cccc(F)c2)C[C@@H]1C,-,.,.,.,-,-
C[C@@H]1CN([C@H](C)CO)S(=O)(=O)c2ccc(-c3cccc(C#N)c3)cc2O[C@@H]1CN(C)Cc1cccc(F)c1,-,.,-,-,-,-
COc1ccc2[nH]c3c(c2c1)CCN1C(=O)C(CC(=O)NCc2ccco2)C[C@H](C(=O)N2CCCCC2)[C@@]31C (stereo not given in full),-,-,-,-,-,-
Oc1cc(NCc2ccc(F)cc2)cc2cccnc12,-,-,73,-,-,-
O=C(C[C@H]1C=C[C@@H](NC(=O)CN2CCOCC2)[C@@H](CO)O1)NC1CCCCC1,-,.,-,-,-,-
O=C(Nc1ccccc1F)N1CC(=O)N2[C@H](CO)[C@@H](c3ccc(-c4ccccc4)cc3)[C@@H]2C1,.,.,-,.,-,-
CCN1C(=O)[C@H]2[C@@H](c3ccc(C)cc3)N3C(=O)N(c4cccc(Cl)c4)C(=O)[C@@]3(CC)[C@H]2C1=O,-,-,-,96,-,-
SMILES,FN deposit inh,Glyco luc inh,PAX8 inh HTS,HIV Env fusion,AF4-AF9 inh,EWS-Fli inh
COC(=O)C[C@H]1C[C@@H]2c3cc(N(C)C)ccc3O[C@@H]2[C@@H](CO)O1,-,.,-,-,-,-
C[C@@H]1CN([C@@H](C)CO)C(=O)c2cc(NC(=O)Cn3cnnn3)ccc2O[C@H]1CN(C)Cc1ccncc1,.,.,-,.,-,-
CC(C)c1nnc(NC(=O)CCS(=O)(=O)c2nc(-c3cccs3)cc(C(F)(F)F)n2)s1,-,-,.,85.2,.,.
COC(=O)c1cccc(NC(=O)Nc2ccc(Cl)cc2)c1,-,-,-,-,-,75
COc1cc2c(cc1OC)C(c1c(-c3c(Cl)cccc3Cl)noc1C)=NCC2,-,-,-,-,-,-
C[C@@H]1CCCCO[C@@H](CN(C)Cc2ccc(C(=O)O)cc2)[C@H](C)CN([C@@H](C)CO)C(=O)c2cc(NC(=O)Nc3cccc4ccccc34)ccc2O1,.,.,-,-,-,-
COc1ccc(NC(=O)Nc2ccc3c(c2)CC(=O)N([C@@H](C)CO)C[C@H](C)[C@@H](CN(C)Cc2ccncc2)O3)cc1,.,.,-,.,-,-
C[C@@]12C(=O)Nc3ccc(Cl)cc3C(=O)N1[C@H]1c3cc(Cl)ccc3OC[C@@H]1[C@@H]2c1ccccc1,-,-,-,-,-,-
Nc1nc(Nc2ccccc2)sc1C(=O)c1ccccc1,-,29,-,-,-,-
Cc1cc(C)c2c(N)c3cccc(C)c3nc2n1,-,104,-,-,-,-
CC[C@@]1(C(=O)OC)N[C@H](CN(C)C(=O)Nc2ccc(OC)cc2)[C@@H]2C(=O)N(Cc3ccccc3)C(=O)[C@@H]21,-,-,-,69.5,-,-
COC(=O)C[C@H]1C=C[C@H](NC(=O)Nc2ccc(C(F)(F)F)cc2)[C@H](CO)O1,-,.,-,-,-,-
CCc1ccc(/C=C/c2c[nH]c3ccccc23)[n+](CC)c1,-,-,66.8,-,-,-
COc1ccc(Nc2ncc(C(=O)N3CCN(c4ccc(F)cc4)CC3)c3ccccc23)cc1,-,-,.,93,.,.
Cn1cnc(CCNC(=O)C[C@@H]2CC[C@@H]3[C@H](COC[C@@H](O)CN3C(=O)Nc3ccc(F)cc3)O2)c1,-,.,-,.,-,-
O=C(C[C@H]1C[C@H](C(=O)N2CCCCC2)[C@@]2(CCc3ccccc3)c3[nH]c4cc(-c5ccco5)ccc4c3CCN2C1=O)NCCN1CCOCC1,-,-,-,-,26,-
O=S(=O)(Nc1nc2ccccc2nc1Nc1cccc(S(=O)(=O)N2CCCCC2)c1)c1ccccc1,-,-,-,77,-,-
CCn1c(CNC(=O)c2cccs2)n[nH]c1=S,-,-,-,.,25.3,-
N#Cc1cccc(-c2ccc(C3[C@@H]4CN(C(=O)c5ccccn5)C[C@H]3N4)cc2)c1 (stereo not given in full),-,.,64!,.,-,-
